Series [1] in a line: Compound was evaluated for its partition between n-octanol and water(pH 7). The series is classed as physicochemical. The conditions noted are these: buffer. The essentials: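 100 mM stock in DMSO diluted to 1 mM in 50 mM potassium phosphate buffer (pH 7.0); 5 mL aqueous solution mixed and partitioned with 5 mL n-octanol. Compound in the octanol phase quantified by HPLC (UV 240 nm). Mean ± SD, n = 6.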

A short description of series [2]: Free radical scavenging assessed as color reduction of DPPH. In kind it is functional. The essentials: (§1)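 DPPH (0.5 mM in ethanol, 1 part) mixed with antioxidant in ethanol/H2O 1:1 (4 parts; 1.25 × 10⁻⁶ to 1.25 × 10⁻³ M solutions); DPPH in reaction 10⁻⁴ M. Room temperature, 20 min; decolorization read at 516 nm. EC50 = concentration giving 50% of blank absorbance, from dose-response curve; mean ± SD of triplicates.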
A general note: Loss of DPPH colour is used to gauge radical scavenging.

The nature of series [3]: Free radical scavenging assessed as 50% reduction in DPPH absorbance (516 nm). In kind it is functional. The essentials: as §1

In the case of `CCCCCCCCCCCCCCCCCC(=O)OC[C@H](O)[C@H]1OC(O)=C(O[C@@H]2OC(CO)[C@@H](O)C(O)[C@@H]2O)C1=O` (stereo partly specified), the Distribution percent in series [1] is given as 84.6. In series [2], the Scavenging activity was 77.5%. Further, the EC50 in series [3] was 4.4 10uM.
On to `CCCCCCCCCCCCCCCC(=O)OC[C@H](O)[C@H]1OC(=O)C(O)=C1O`, for which the Scavenging activity in series [2] turned out to be 95.7%.
As for VITAMIN E [listing 1 of 2 here], the EC50 in series [3] was 1.9 10uM.
In the case of `CCCCCCCCCC(=O)OC[C@H](O)[C@H]1OC(O)=C(O[C@@H]2OC(CO)[C@@H](O)C(O)[C@@H]2O)C1=O` (stereo partly specified), the Distribution percent in series [1] was found to be 76.6. Further, the Scavenging activity in series [2] was found to be 73.6%. In addition, the EC50 in series [3] is 4.2 10uM.
Take `CCCCCCCCCCCCCC(=O)OC[C@H](O)[C@H]1OC(O)=C(O[C@@H]2OC(CO)[C@@H](O)C(O)[C@@H]2O)C1=O` (stereo partly specified): in series [1], the Distribution percent was found to be 87. For the same molecule, in series [2], the Scavenging activity stood at 74.1%. In addition, in series [3], the EC50 was 4.4 10uM.
The matching figures for `CCCCCCCCCCCC(=O)OC[C@H](O)[C@H]1OC(O)=C(O[C@@H]2OC(CO)[C@@H](O)C(O)[C@@H]2O)C1=O` (stereo partly specified): 83.8, 76.2% and 4.6 10uM.
The molecule `CCCCCC(=O)OC[C@H](O)[C@H]1OC(O)=C(O[C@@H]2OC(CO)[C@@H](O)C(O)[C@@H]2O)C1=O` (stereo partly specified) gave a Distribution percent in series [1] of 8.7. Further, the Scavenging activity in series [2] amounted to 73.8%. The EC50 in series [3] is 5.4 10uM.
As for VITAMIN E [listing 2 of 2 here], the Scavenging activity in series [2] was 90.9%.
As to `CCCC(=O)OC[C@H](O)[C@H]1OC(O)=C(O[C@@H]2OC(CO)[C@@H](O)C(O)[C@@H]2O)C1=O` (stereo partly specified), in series [1], the Distribution percent was determined as 4. Further, in series [2], the Scavenging activity stood at 69.2%. For the same molecule, the EC50 in series [3] is 5.9 10uM.
As for `O=C1C(OS(=O)(=O)O)=C(O)O[C@@H]1[C@@H](O)CO`, the Scavenging activity in series [2] came to 0%.
Consider `CCCCCCCCCCCCCCCC(=O)OC[C@H](O)[C@H]1OC(O)=C(OC(=O)CCCCCCCCCCCCCCC)C1=O`, for which the Scavenging activity in series [2] turned out to be 23.7%.
The molecule `CCCCCCCCCCCCCCCC(=O)OC[C@H](O)[C@H]1OC(O)=C(O[C@@H]2OC(CO)[C@@H](O)C(O)[C@@H]2O)C1=O` (stereo partly specified) displayed a Distribution percent in series [1] of 87.3. Further, the Scavenging activity in series [2] was found to be 76.4%. In addition, in series [3], the EC50 is reported as 4.1 10uM.
Regarding `CCCCCCCC(=O)OC[C@H](O)[C@H]1OC(O)=C(O[C@@H]2OC(CO)[C@@H](O)C(O)[C@@H]2O)C1=O` (stereo partly specified), in series [1], the Distribution percent stood at 43.4. Also, in series [2], the Scavenging activity worked out at 76.6%. The EC50 in series [3] is reported as 5.7 10uM.
For `O=C1O[C@H]([C@@H](O)CO)C(O)=C1O` [ASCORBIC ACID], in that order: 0.7, 94.3% and 2.2 10uM.
Turning to `O=C1C(OP(=O)(O)O)=C(O)O[C@@H]1[C@@H](O)CO`, the Scavenging activity in series [2] was determined as 1.5%.
Molecule `O=C1C(O[C@@H]2OC(CO)[C@@H](O)C(O)[C@@H]2O)=C(O)O[C@@H]1[C@@H](O)CO` (stereo partly specified) showed a Distribution percent in series [1] of 0. In addition, the Scavenging activity in series [2] was determined as 68.9%. In addition, in series [3], the EC50 is on record as 6.1 10uM.

(Values after ChEMBL document CHEMBL1135591, “Synthesis and characterization of a series of novel monoacylated ascorbic acid derivatives, 6-O-acyl-2-O-alpha-D-glucopyranosyl-L-ascorbic acids, as skin antioxidants” (J Med Chem, 2002).)
